Measured values published in ChEMBL document CHEMBL1142277, “Toward a structure-based model of salvinorin A recognition of the kappa-opioid receptor” (J Med Chem, 2008).

Experiments:
Type in all cases: cell-based
[1] = Displacement of [3H]diprenorphine from chimeric rat mu opioid receptor (1-150)/kappa opioid receptor (142-227)/mu opioid receptor (234-398) expressed in HEK293 cells
In short: (§1)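 Whole-cell binding: HEK-293 cells transiently transfected (calcium phosphate, 10–20 µg pcDNA) with wild-type, point-mutant or chimeric receptor, harvested 48–72 h later, washed and resuspended in 25 mM HEPES pH 7.4. Incubated with [3H]-diprenorphine, room temperature, 90 min. Separation by filtration on PEI-presoaked GF/C filters, scintillation counting. Nonspecific binding with 100 µM naloxone, norBNI or salvinorin A. Triplicates, nonlinear regression.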

[2] = Displacement of [3H]diprenorphine from chimeric rat kappa opioid receptor (1-141)/mu opioid receptor (151-233)/kappa opioid receptor (228-380) expressed in HEK293 cells; in short: as §1
[3] = Displacement of [3H]diprenorphine from chimeric rat kappa opioid receptor (1-227)/mu opioid receptor (234-398) expressed in HEK293 cells; in short: as §1
[4] = Displacement of [3H]diprenorphine from chimeric rat kappa opioid receptor (1-227)/mouse delta opioid receptor (215-372) expressed in HEK293 cells; in short: as §1
Mu-type opioid receptor [5] = target: Mu-type opioid receptor (Rattus norvegicus, UniProt P33535, W318A); test: Displacement of [3H]diprenorphine from rat mu opioid receptor W318A mutant expressed in HEK293 cells; in short: as §1
[6] = Displacement of [3H]diprenorphine from chimeric rat mu opioid receptor (1-150)/kappa opioid receptor (142-380) expressed in HEK293 cells; in short: as §1
[7] = Displacement of [3H]diprenorphine from chimeric rat kappa opioid receptor (1-141)/mouse delta opioid receptor (132-372) expressed in HEK293 cells; in short: as §1
[8] = target: Kappa-type opioid receptor (Rattus norvegicus, UniProt P34975, Y313A); test: Displacement of [3H]diprenorphine from rat kappa opioid receptor Y313A mutant expressed in HEK293 cells; in short: as §1
[9] = target: Kappa-type opioid receptor (Rattus norvegicus, UniProt P34975); test: Displacement of [3H]diprenorphine from rat kappa opioid receptor expressed in HEK293 cells; in short: as §1
[10] = Displacement of [3H]diprenorphine from chimeric rat kappa opioid receptor (1-141)/mu opioid receptor (151-398) expressed in HEK293 cells; in short: as §1
Mu-type opioid receptor [11] = target: Mu-type opioid receptor (Rattus norvegicus, UniProt P33535); test: Displacement of [3H]diprenorphine from rat mu opioid receptor expressed in HEK293 cells; in short: as §1
[12] = Displacement of [3H]diprenorphine from chimeric rat mu opioid receptor (1-233)/kappa opioid receptor (228-380) expressed in HEK293 cells; in short: as §1

Chain of Kappa-type opioid receptor (Rattus norvegicus, UniProt P34975) (P34975 whole entry): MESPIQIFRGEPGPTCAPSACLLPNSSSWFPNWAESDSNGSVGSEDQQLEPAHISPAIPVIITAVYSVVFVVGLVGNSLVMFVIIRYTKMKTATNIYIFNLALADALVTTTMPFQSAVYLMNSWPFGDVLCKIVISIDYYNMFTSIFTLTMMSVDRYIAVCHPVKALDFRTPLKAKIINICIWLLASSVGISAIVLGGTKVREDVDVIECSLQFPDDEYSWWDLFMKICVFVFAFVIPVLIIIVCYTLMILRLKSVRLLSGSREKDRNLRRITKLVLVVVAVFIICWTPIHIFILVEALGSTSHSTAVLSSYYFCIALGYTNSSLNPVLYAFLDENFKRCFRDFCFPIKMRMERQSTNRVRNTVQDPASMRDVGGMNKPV
Chain of Mu-type opioid receptor (Rattus norvegicus, UniProt P33535) (P33535 whole entry): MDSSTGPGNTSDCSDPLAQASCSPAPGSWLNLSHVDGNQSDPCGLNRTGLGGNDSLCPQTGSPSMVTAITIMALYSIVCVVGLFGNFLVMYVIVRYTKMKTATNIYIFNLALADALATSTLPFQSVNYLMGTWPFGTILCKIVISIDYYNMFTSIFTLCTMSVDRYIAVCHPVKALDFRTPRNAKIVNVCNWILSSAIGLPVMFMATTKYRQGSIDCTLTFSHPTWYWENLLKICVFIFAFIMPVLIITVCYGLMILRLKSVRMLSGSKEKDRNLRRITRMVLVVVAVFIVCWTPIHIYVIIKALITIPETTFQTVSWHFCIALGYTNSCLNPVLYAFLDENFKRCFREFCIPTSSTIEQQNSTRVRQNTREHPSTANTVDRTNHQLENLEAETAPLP
Chain of Kappa-type opioid receptor (Rattus norvegicus, UniProt P34975, Y313A) (P34975 whole entry Y313A): as the sequence (P34975 whole entry) above, with Y313A counted along it
Chain of Mu-type opioid receptor (Rattus norvegicus, UniProt P33535, W318A) (P33535 whole entry W318A): as the sequence (P33535 whole entry) above, with W318A counted along it

SMILES	Ki [1]	Ki [2]	Ki [3]	Ki [4]	Ki (Mu-type opioid receptor [5])	Ki [6]	Ki [7]	Ki [8]	Ki [9]	Ki [10]	Ki (Mu-type opioid receptor [11])	Ki [12]
COC(=O)[C@@H]1C[C@H](OC(C)=O)C(=O)[C@H]2[C@@]1(C)CC[C@H]1C(=O)O[C@H](c3ccoc3)C[C@]21C [SALVINORIN A]	458 nM	522 nM	–	–	–	–	–	–	–	–	–	–
COC(=O)[C@@H]1C[C@H](C(=O)c2ccccc2)C(=O)[C@H]2[C@@]1(C)CC[C@H]1C(=O)O[C@H](c3ccoc3)C[C@]21C	615 nM	8320 nM	9400 nM	450 nM	426 nM	4110 nM	> 10000 nM	3870 nM	1380 nM	1610 nM	245 nM	2310 nM
